Laboratory results: ChEMBL document CHEMBL1155479, “Highly potent, non-basic 5-HT6 ligands. Site mutagenesis evidence for a second binding mode at 5-HT6 for antagonism” (Bioorg Med Chem Lett, 2010)

Columns and labels:
[1] = target: 5-hydroxytryptamine receptor 6 (Homo sapiens, UniProt P50406); experiment: Displacement of [3H]LSD form human recombinant 5HT6 receptor
Method in brief: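 Membranes prepared from cells engineered to recombinantly express human 5-HT6 receptors; competitive radioligand binding with [3H]LSD; affinity reported as pKi (−log M).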

[2] = Inhibition of CYP450; format: ADME
[3] = target: Cytochrome P450 2D6 (Homo sapiens, UniProt P10635); experiment: Inhibition of CYP2D6; format: ADME
Cytochrome P450 2D6, sequence (P10635 whole entry): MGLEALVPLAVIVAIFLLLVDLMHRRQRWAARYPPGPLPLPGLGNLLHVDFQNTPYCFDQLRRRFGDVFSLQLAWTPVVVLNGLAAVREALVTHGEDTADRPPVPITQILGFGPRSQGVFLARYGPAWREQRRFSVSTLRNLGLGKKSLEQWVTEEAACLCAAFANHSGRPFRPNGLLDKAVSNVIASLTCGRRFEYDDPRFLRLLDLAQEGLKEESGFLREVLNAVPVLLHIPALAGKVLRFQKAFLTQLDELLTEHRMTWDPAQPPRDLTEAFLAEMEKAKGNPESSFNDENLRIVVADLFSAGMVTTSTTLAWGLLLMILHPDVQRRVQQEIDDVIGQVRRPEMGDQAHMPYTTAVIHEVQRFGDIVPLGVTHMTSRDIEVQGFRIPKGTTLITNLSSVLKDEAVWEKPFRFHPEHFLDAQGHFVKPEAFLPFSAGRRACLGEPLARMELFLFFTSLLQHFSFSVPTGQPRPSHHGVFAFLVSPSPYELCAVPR

5-hydroxytryptamine receptor 6, sequence (P50406 whole entry): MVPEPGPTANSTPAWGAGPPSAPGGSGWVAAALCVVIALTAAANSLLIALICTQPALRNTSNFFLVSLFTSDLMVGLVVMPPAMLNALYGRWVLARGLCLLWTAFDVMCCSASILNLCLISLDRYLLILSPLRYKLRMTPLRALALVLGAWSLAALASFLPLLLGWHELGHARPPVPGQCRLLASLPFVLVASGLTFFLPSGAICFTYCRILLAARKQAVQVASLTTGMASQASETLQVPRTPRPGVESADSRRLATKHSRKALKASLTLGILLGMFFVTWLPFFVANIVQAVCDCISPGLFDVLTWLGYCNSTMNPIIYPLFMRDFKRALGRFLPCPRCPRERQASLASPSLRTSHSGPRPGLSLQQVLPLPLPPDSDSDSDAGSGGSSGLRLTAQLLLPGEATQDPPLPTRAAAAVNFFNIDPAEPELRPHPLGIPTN

Row | SMILES | Ki [1] | other results
1 | CNC(=O)NC[C@@H]1CCCc2cc(S(=O)(=O)c3cccc(F)c3)ccc21 | 0.398 nM | –
2 | CN(C)C(=O)NC[C@@H]1CCCc2cc(S(=O)(=O)c3cccc(F)c3)ccc21 | 2.51 nM | –
3 | CC(=O)NC[C@@H]1CCCc2cc(S(=O)(=O)c3ccccc3)cc(F)c21 | 0.316 nM | IC50 [2]: > 15000 nM
4 | CN(C)S(=O)(=O)NC[C@@H]1CCCc2cc(S(=O)(=O)c3cccc(F)c3)ccc21 | 2 nM | –
5 | O=S(=O)(c1cccc(F)c1)c1ccc2c(c1)CCC[C@H]2CNS(=O)(=O)C(F)(F)F | 31.6 nM | –
6 | N=C(N)NC(=O)C[C@@H]1CCCc2cc(S(=O)(=O)c3cccc(F)c3)ccc21 | 0.631 nM | –
7 | CC(C)(O)C(=O)NC[C@@H]1CCCc2cc(S(=O)(=O)c3cccc(F)c3)ccc21 | 2 nM | –
8 | CS(=O)(=O)NC[C@@H]1CCCc2cc(S(=O)(=O)c3cccc(F)c3)ccc21 | 0.2 nM | –
9 | CN(C[C@@H]1CCCc2cc(S(=O)(=O)c3cccc(F)c3)ccc21)S(C)(=O)=O | 0.398 nM | –
10 | CC(=O)NC[C@@H]1CCCc2cc(S(=O)(=O)c3cccc(F)c3)ccc21 | 0.126 nM | –
11 | CN(C)CC(=O)NC[C@@H]1CCCc2cc(S(=O)(=O)c3cccc(F)c3)ccc21 | 0.398 nM | –
12 | O=C1CN(C[C@@H]2CCCc3cc(S(=O)(=O)c4cccc(F)c4)ccc32)CCN1 | 6.31 nM | –
13 | O=S(=O)(c1cccc(F)c1)c1cc(F)c2c(c1)CCC[C@H]2CNCCO | 0.158 nM | –
14 | COCC(=O)NC[C@@H]1CCCc2cc(S(=O)(=O)c3cccc(F)c3)ccc21 | 0.794 nM | –
15 | CC(C)(C)C(=O)NC[C@@H]1CCCc2cc(S(=O)(=O)c3cccc(F)c3)ccc21 | 3.98 nM | –
16 | NC(=O)NC[C@@H]1CCCc2cc(S(=O)(=O)c3cccc(F)c3)cc(F)c21 | 0.2 nM | –
17 | O=C(CO)NC[C@@H]1CCCc2cc(S(=O)(=O)c3cccc(F)c3)cc(F)c21 | 0.251 nM | –
18 | NS(=O)(=O)NC[C@@H]1CCCc2cc(S(=O)(=O)c3cccc(F)c3)ccc21 | 0.126 nM | –
19 | NC[C@@H]1CCCc2cc(S(=O)(=O)c3cncs3)ccc21 | 0.794 nM | –
20 | NC[C@@H]1CCCc2cc(S(=O)(=O)c3c[nH]c4ccccc34)ccc21 | 0.0501 nM | –

Row | SMILES | Ki [1] | other results
21 | COC(=O)NC[C@@H]1CCCc2cc(S(=O)(=O)c3cccc(F)c3)ccc21 | 1.58 nM | –
22 | CC(=O)N(C)C[C@@H]1CCCc2cc(S(=O)(=O)c3cccc(F)c3)ccc21 | 1.58 nM | –
23 | CNC(=O)CNC[C@@H]1CCCc2cc(S(=O)(=O)c3cccc(F)c3)ccc21 | 1 nM | –
24 | O=S(=O)(c1cccc(F)c1)c1ccc2c(c1)CCC[C@H]2CNCCO | 0.126 nM | –
25 | COCCNC[C@@H]1CCCc2cc(S(=O)(=O)c3cccc(F)c3)ccc21 | 0.251 nM | –
26 | CNCC1CCCc2cc(S(=O)(=O)c3ccccc3)ccc21 (stereo unspecified) | 0.316 nM | –
27 | O=S(=O)(c1ccccc1)c1ccc2c(c1)CCCC2CNc1ncccn1 (stereo unspecified) | 25.1 nM | –
28 | CS(=O)(=O)c1cccc(S(=O)(=O)c2ccc3c(c2)CCC[C@H]3CN)c1 | 3.98 nM | –
29 | O=C(CO)NC[C@@H]1CCCc2cc(S(=O)(=O)c3cccc(F)c3)ccc21 | 0.1 nM | –
30 | N#Cc1cccc(S(=O)(=O)c2ccc3c(c2)CCC[C@H]3CN)c1 | 0.501 nM | –
31 | NC[C@@H]1CCCc2cc(S(=O)(=O)c3cc[nH]c3)ccc21 | 0.316 nM | –
32 | O=C(NC[C@@H]1CCCc2cc(S(=O)(=O)c3cccc(F)c3)ccc21)c1ncc[nH]1 | 15.8 nM | –
33 | CN(C)CC1CCCc2cc(S(=O)(=O)c3ccccc3)ccc21 (stereo unspecified) | 0.0631 nM | –
34 | CNCC(=O)NC[C@@H]1CCCc2cc(S(=O)(=O)c3cccc(F)c3)ccc21 | 0.158 nM | –
35 | CNC[C@@H]1CCCc2cc(S(=O)(=O)c3cc[nH]c3)ccc21 | 0.158 nM | –
36 | Cn1ccc(S(=O)(=O)c2ccc3c(c2)CCC[C@H]3CN)c1 | 7.94 nM | –
37 | NC[C@@H]1CCCc2cc(S(=O)(=O)c3cn[nH]c3)ccc21 | 2 nM | –
38 | O=C(NC[C@@H]1CCCc2cc(S(=O)(=O)c3cccc(F)c3)ccc21)[C@H]1CCCN1 | 0.631 nM | –
39 | O=S(=O)(c1cccc(F)c1)c1ccc2c(c1)CCC[C@H]2CN1CC(O)C1 | 0.1 nM | –
40 | CN(C[C@@H]1CCCc2cc(S(=O)(=O)c3cccc(F)c3)ccc21)C(N)=O | 39.8 nM | –

Row | SMILES | Ki [1] | other results
41 | O=S(=O)(c1cccc(F)c1)c1ccc2c(c1)CCC[C@H]2CN1CCCS1(=O)=O | 31.6 nM | –
42 | N=C(N)NCC1CCCc2cc(S(=O)(=O)c3ccccc3)ccc21 (stereo unspecified) | 0.158 nM | IC50 [3]: < 50 nM
43 | CC(=N)NCC1CCCc2cc(S(=O)(=O)c3ccccc3)ccc21 (stereo unspecified) | 0.631 nM | –
44 | O=C1CN=C(NC[C@@H]2CCCc3cc(S(=O)(=O)c4cccc(F)c4)ccc32)N1 | 0.1 nM | –
45 | O=C(NC[C@@H]1CCCc2cc(S(=O)(=O)c3cccc(F)c3)ccc21)c1ccc[nH]1 | 5.01 nM | –
46 | NC[C@@H]1CCCc2cc(S(=O)(=O)c3cc(F)cc4[nH]cnc34)ccc21 | 5.01 nM | –
47 | NC(=O)CNC[C@@H]1CCCc2cc(S(=O)(=O)c3cccc(F)c3)ccc21 | 0.1 nM | –
48 | CN(CC(N)=O)C[C@@H]1CCCc2cc(S(=O)(=O)c3cccc(F)c3)ccc21 | 1.26 nM | –
49 | NC[C@@H]1CCCc2cc(S(=O)(=O)c3ccccc3)ccc21 | 0.158 nM | –
50 | NC[C@@H]1CCCc2cc(S(=O)(=O)c3cccc(O)c3)ccc21 | 0.251 nM | –
51 | COc1cccc(S(=O)(=O)c2ccc3c(c2)CCC[C@H]3CN)c1 | 0.398 nM | –
52 | NC[C@@H]1CCCc2cc(S(=O)(=O)c3cccc(F)c3)ccc21 | 0.0794 nM | –
53 | O=S(=O)(O)CCCNC[C@@H]1CCCc2cc(S(=O)(=O)c3cccc(F)c3)ccc21 | 1.26 nM | –
54 | NCC(=O)NC[C@@H]1CCCc2cc(S(=O)(=O)c3cccc(F)c3)ccc21 | 0.316 nM | –
55 | NC[C@@H]1CCCc2cc(S(=O)(=O)Cc3ccccc3)ccc21 | 158 nM | –
56 | NC[C@@H]1CCCc2cc(S(=O)(=O)C3CCCCC3)ccc21 | > 1000 nM | –
57 | CN(C[C@@H]1CCCc2cc(S(=O)(=O)c3cccc(F)c3)ccc21)S(N)(=O)=O | 3.98 nM | –
58 | CNS(=O)(=O)NC[C@@H]1CCCc2cc(S(=O)(=O)c3cccc(F)c3)ccc21 | 1 nM | –
59 | NC(=O)NC[C@@H]1CCCc2cc(S(=O)(=O)c3cccc(F)c3)ccc21 [LANDIPIRDINE] | 0.2 nM | –
